In article PMC9906001 (Pulmonary Circulation, 2023):
Several values for one entry are separate records, joined by “and”; a condition that tells them apart may be missing. Equal entries are not always repeated. Where two headings read alike, the source gives them in different places.

Experiments:
[1] = tested on: Japanese patients with pulmonary arterial hypertension; conditions: baseline to week 16, study of selexipag in Japan; cited from earlier work
[2] = tested on: Japanese patients with pulmonary arterial hypertension; conditions: lowest value among 5, 15, or 30 min after inhalation at Week 12, IBUKI study; cited from earlier work
[3] = tested on: Japanese patients with pulmonary arterial hypertension; assay: 6-minute walking distance and Borg Dyspnea Score; assay type: in vivo, human
Method in brief: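 Single-arm, open-label study: test compound nebulised at 6 µg/breath from a 0.6 mg/mL solution, started at 3 breaths (18 µg)/session four times daily. Peak 6MWD taken 10–60 min after inhalation, trough 6MWD at least 4 h post-inhalation. Borg score was a secondary endpoint. Change from baseline; significance taken as a two-sided 95% CI excluding 0.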

[4] = tested on: Japanese patients with pulmonary arterial hypertension; assay: Quality of life, Minnesota Living with Heart Failure questionnaire; assay type: in vivo, human
Method in brief: (§1)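 Multicentre, non-randomised, single-arm study: 12-week main period plus 40-week extension. Nebulised test compound given as 0.6 mg/mL at 6 µg/breath, starting 3 breaths (18 µg)/session four times daily. Patients 18–75 y with PAH; stable background ERA/PDE5 inhibitor/sGC stimulator allowed; no other prostacyclin-pathway drugs. Secondary endpoints reported as change from baseline.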

[5] = Plasma pharmacokinetics in Japanese healthy adults, single inhalation; assay type: in vivo, human; conditions: 18 and 36 μg inhaled
[6] = tested on: Japanese patients with pulmonary arterial hypertension; assay: Time to clinical worsening; assay type: in vivo, human
Method in brief: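 Clinical worsening was defined as death, transplantation, hospitalisation for worsening PAH, or start of additional PAH-specific therapy. Followed during the 12-week main and 40-week long-term periods of open-label nebulised test compound (6 µg/breath, starting 3 breaths/session four times daily), in addition to background ERA and/or PDE5 inhibitor/sGC stimulator.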

[7] = 54 μg inhaled, non-Japanese PAH patients; cited from earlier work
[8] = tested on: Japanese patients with pulmonary arterial hypertension; assay: NT-proBNP levels; assay type: in vivo, human
Method in brief: as §1

[9] = tested on: Japanese patients with pulmonary arterial hypertension; assay: Safety: adverse events and safety parameters over 52 weeks; assay type: in vivo, human
Method in brief: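 Over the 52 weeks of nebulised test compound (6 µg/breath, starting 3 breaths four times daily), AEs were coded by MedDRA v24.0 preferred term. Monitoring covered clinical laboratory tests, blood pressure, pulse, SpO2, ECG, chest X-ray, pulmonary function, arterial blood gas and body weight. Safety set: patients who received at least one dose.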

[10] = tested on: Japanese patients with pulmonary arterial hypertension; assay: WHO functional class; assay type: in vivo, human
Method in brief: as §1

[11] = Plasma pharmacokinetics in Japanese PAH patients; assay type: in vivo, human
[12] = tested on: Japanese patients with pulmonary arterial hypertension; assay: Hemodynamic measurements by right heart catheterization; assay type: in vivo, human
Method in brief: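 RHC at baseline and Week 12, pre-inhalation and 15 and 30 min after inhaling test compound (6 µg/breath, starting 3 breaths four times daily). CO by thermodilution or indirect Fick per site, with the same method per patient. PVR = (mPAP−PAWP)/CO; PVRI = (mPAP−PAWP)/cardiac index (CO/BSA). Lower of 15/30-min PVRI taken as Week-12 "best". Significance: 95% CI of mean change excluding 0.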

[13] = over 52 weeks, n = 17, listed as treprostinil
[14] = human, plasma, inhaled or intranasal, 54 ug
[15] = Week 12, 15 min post-inhalation, n = 17
[16] = Week 12, 30 min post-inhalation, n = 17
[17] = Week 12, post-inhalation best, n = 17
[18] = Week 12, pre-inhalation (trough treprostinil level), n = 17
[19] = Week 12, pre-inhalation, n = 17

CC(C)N(CCCCOCC(=O)NS(C)(=O)=O)c1cnc(-c2ccccc2)c(-c2ccccc2)n1 [selexipag]
Change from baseline in mPAP [1]: −3.1 mmHg

CC#CCC(C)[C@H](O)/C=C/[C@@H]1[C@H]2C/C(=C/CCCC(=O)O)C[C@H]2C[C@H]1O (stereo partly drawn) [iloprost]
Best change from baseline in mPAP [2]: −6.75 mmHg

CCCCC[C@H](O)CC[C@@H]1[C@H]2Cc3cccc(OCC(=O)O)c3C[C@H]2C[C@H]1O [inhaled treprostinil, Treprostinil]
Mean change from baseline in trough 6MWD ([3]; Week 12): +17.8 ± 35.5 m
Change from baseline in Borg Dyspnea Score ([3]; Weeks 6, 12, and 52): No significant changes
Mean change from baseline in MLWHF global score ([4]; Week 12): −6.6 ± 12.1
Mean change from baseline in MLWHF global score ([4]; Week 52): −5.8 ± 13.4
Mean C max, Japanese vs non-Japanese healthy adults [5]: 1.2 fold
Add-on therapy with a PDE5 inhibitor/sGC stimulator ([6]; long-term treatment period, patients who had been receiving an ERA): two patients
Needed additional PAH-specific therapy ([6]; main treatment period (12 weeks)): no patient
Death, transplantation, or hospitalization due to worsening PAH ([6]; throughout the 52 weeks): no patient
Geometric mean C max [7]: 1.02 ng/mL
Mean change from baseline in NT-proBNP level ([8]; Week 6): -34.6 ± 100.0 pg/mL
Mean change from baseline in NT-proBNP level ([8]; Week 12): -35.5 ± 165.5 pg/mL
Mean change from baseline in NT-proBNP level ([8]; Week 52): -77.1 ± 194.1 pg/mL
AE related to treprostinil: cough ([9]; 52-week period): 47.1%
AE related to treprostinil: headache ([9]; 52-week period): 58.8%
AE related to treprostinil: hot flush ([9]; 52-week period): 23.5%
AE related to treprostinil: throat irritation ([9]; 52-week period): 29.4%
Intensity of AEs ([9]; all AEs, 52-week period): mild‐moderate intensity
Tolerability ([9]; four times daily in Japanese patients with PAH): well tolerated
AE related to treprostinil: Blood pressure decreased ([9]; over 52 weeks, n = 17): 2 (11.8) n (%)
AE related to treprostinil: Diarrhoea ([9]; over 52 weeks, n = 17): 2 (11.8) n (%)
AE related to treprostinil: Dizziness ([9]; over 52 weeks, n = 17): 2 (11.8) n (%)
AE related to treprostinil: Head discomfort ([9]; over 52 weeks, n = 17): 3 (17.6) n (%)
AE related to treprostinil: Hot flush ([9]; over 52 weeks, n = 17): 4 (23.5) n (%)
AE related to treprostinil: Nausea ([9]; over 52 weeks, n = 17): 3 (17.6) n (%)
AE related to treprostinil: Oropharyngeal discomfort ([9]; over 52 weeks, n = 17): 3 (17.6) n (%)
AE related to treprostinil: Oropharyngeal pain ([9]; over 52 weeks, n = 17): 2 (11.8) n (%)
AE related to treprostinil: Pyrexia ([9]; over 52 weeks, n = 17): 2 (11.8) n (%)
AE related to treprostinil: cough ([9]; over 52 weeks, n = 17): 8 (47.1) n (%)
AE related to treprostinil: headache ([9]; over 52 weeks, n = 17): 10 (58.8) n (%)
AE related to treprostinil: throat irritation ([9]; over 52 weeks, n = 17): 5 (29.4) n (%)
Deaths ([9]; over 52 weeks, n = 17): no deaths
Deaths [9, 13]: 0 n (%)
Total patients with at least one AE [9, 13]: 17 n (%) and 17 (100.0) n (%)
Total patients with at least one AE related to treprostinil [9, 13]: 17 n (%) and 17 (100.0) n (%)
WHO functional class improved ([10]; Week 12): four
WHO functional class I ([10]; Week 12 (n = 17)): 1 (5.9) n (%)
WHO functional class II ([10]; Week 12 (n = 17)): 13 (76.5) n (%)
WHO functional class III ([10]; Week 12 (n = 17)): 3 (17.6) n (%)
WHO functional class I ([10]; Week 52 (n = 16)): 2 (12.5) n (%)
WHO functional class II ([10]; Week 52 (n = 16)): 12 (75.0) n (%)
WHO functional class III ([10]; Week 52 (n = 16)): 2 (12.5) n (%)
WHO functional class shift II -> I ([10]; baseline to Week 12 (n = 17)): 1 (5.9) n (%)
WHO functional class shift II -> II ([10]; baseline to Week 12 (n = 17)): 10 (58.8) n (%)
WHO functional class shift III -> II ([10]; baseline to Week 12 (n = 17)): 3 (17.6) n (%)
WHO functional class shift III -> III ([10]; baseline to Week 12 (n = 17)): 3 (17.6) n (%)
WHO functional class shift II -> I ([10]; baseline to Week 52 (n = 16)): 2 (12.5) n (%)
WHO functional class shift II -> II ([10]; baseline to Week 52 (n = 16)): 9 (56.3) n (%)
WHO functional class shift III -> II ([10]; baseline to Week 52 (n = 16)): 3 (18.8) n (%)
WHO functional class shift III -> III ([10]; baseline to Week 52 (n = 16)): 2 (12.5) n (%)
Deterioration of WHO functional class ([10]; throughout the 52 weeks): no patient
MRT [11, 14]: 55.8 ± 10.2 min
Vd/F [11, 14]: 76.7 ± 52.2 L
k el [11, 14]: 0.000272 s⁻¹
Time detectable in the plasma after inhalation ([11]; nine breaths (54 μg) four times daily): approximately 4 h
Best change from baseline in PVRI at Week 12 ([12]; 13 patients receiving a combination of an ERA and a PDE5 inhibitor/sGC stimulator): −36.7 ± 25.0%
CO [12, 15]: 4.9 ± 1.6 L/min
Cardiac index [12, 15]: 3.0 ± 0.9 L/min/m^2
PAWP [12, 15]: 9.4 ± 4.2 mmHg
PVR [12, 15]: 4.5 ± 1.8 Wood units
PVRI [12, 15]: 7.4 ± 2.8 Wood units·m^2
SVR [12, 15]: 17.8 ± 6.5 Wood units
SVRI [12, 15]: 28.8 ± 9.5 Wood units·m^2
SvO2 [12, 15]: 71.3 ± 5.6%
mPAP [12, 15]: 30.5 ± 10.1 mmHg
mRAP [12, 15]: 4.5 ± 3.1 mmHg
CO [12, 16]: 5.0 ± 1.5 L/min
Cardiac index [12, 16]: 3.0 ± 0.9 L/min/m^2
PAWP [12, 16]: 8.9 ± 3.9 mmHg
PVR [12, 16]: 4.4 ± 2.0 Wood units
PVRI [12, 16]: 7.3 ± 3.1 Wood units·m^2
SVR [12, 16]: 17.7 ± 6.2 Wood units
SVRI [12, 16]: 28.7 ± 9.2 Wood units·m^2
SvO2 [12, 16]: 70.0 ± 5.8%
mPAP [12, 16]: 30.1 ± 10.3 mmHg
mRAP [12, 16]: 4.8 ± 3.3 mmHg
CO [12, 17]: 5.1 ± 1.7 L/min
Cardiac index [12, 17]: 3.1 ± 0.9 L/min/m^2
PAWP [12, 17]: 8.5 ± 4.0 mmHg
PVR [12, 17]: 4.2 ± 1.9 Wood units
PVRI [12, 17]: 6.9 ± 2.9 Wood units·m^2
SVR [12, 17]: 17.5 ± 6.4 Wood units
SVRI [12, 17]: 28.4 ± 9.4 Wood units·m^2
SvO2 [12, 17]: 71.5 ± 5.5%
mPAP [12, 17]: 29.8 ± 9.9 mmHg
mRAP [12, 17]: 4.4 ± 3.0 mmHg
Change from baseline in PVR [12, 18]: −19.6 ± 26.8%
Change from baseline in PVRI [12, 18]: −19.2 ± 26.8%
Change from baseline in mPAP [12, 18]: −4.0 ± 6.1 mmHg
CO [12, 19]: 4.6 ± 1.3 L/min
Cardiac index [12, 19]: 2.8 ± 0.8 L/min/m^2
PAWP [12, 19]: 8.8 ± 4.1 mmHg
PVR [12, 19]: 5.7 ± 2.2 Wood units
PVRI [12, 19]: 9.3 ± 3.1 Wood units·m^2
SVR [12, 19]: 19.5 ± 6.2 Wood units
SVRI [12, 19]: 31.7 ± 8.7 Wood units·m^2
SvO2 [12, 19]: 71.2 ± 5.3%
mPAP [12, 19]: 34.1 ± 9.8 mmHg
mRAP [12, 19]: 5.0 ± 3.5 mmHg
Best change from baseline in PVRI at Week 12 ([12]; one patient who was treatment-naïve): −54.7%
% Change from baseline to Week 12 in CO ([12]; post-inhalation best, n = 17): 18.3 ± 20.0 (8.0 to 28.6) %
% Change from baseline to Week 12 in PAWP ([12]; post-inhalation best, n = 17): 24.2 ± 60.9 (−7.1 to 55.5) %
% Change from baseline to Week 12 in PVR ([12]; post-inhalation best, n = 17): −39.7 ± 25.6 (−52.9 to −26.5) %
% Change from baseline to Week 12 in PVRI (primary endpoint) ([12]; post-inhalation best, n = 17): −39.4 ± 25.5 (−52.6 to −26.3) %
% Change from baseline to Week 12 in SVR ([12]; post-inhalation best, n = 17): −15.3 ± 24.0 (−27.7 to −3.0) %
% Change from baseline to Week 12 in SVRI ([12]; post-inhalation best, n = 17): −14.8 ± 24.4 (−27.4 to −2.3) %
% Change from baseline to Week 12 in SvO2 ([12]; post-inhalation best, n = 17): 2.7 ± 5.8 (−0.3 to 5.7) %
% Change from baseline to Week 12 in cardiac index ([12]; post-inhalation best, n = 17): 17.8 ± 20.3 (7.3 to 28.2) %
% Change from baseline to Week 12 in mPAP ([12]; post-inhalation best, n = 17): −21.7 ± 19.7 (−31.9 to −11.6) %
% Change from baseline to Week 12 in mRAP ([12]; post-inhalation best, n = 17): −0.3 ± 57.0 (−31.9 to 31.2) %
Change from baseline to Week 12 in PVR ([12]; post-inhalation best, n = 17): −2.9 ± 2.0 (−4.0 to −1.9) Wood units
Change from baseline to Week 12 in PVRI ([12]; post-inhalation best, n = 17): −4.7 ± 3.0 (−6.2 to −3.1) Wood units·m^2
Change from baseline to Week 12 in SVR ([12]; post-inhalation best, n = 17): −3.3 ± 4.4 (−5.6 to −1.1) Wood units
Change from baseline to Week 12 in SVRI ([12]; post-inhalation best, n = 17): −5.3 ± 7.3 (−9.1 to −1.5) Wood units·m^2
Change from baseline to Week 12 in mPAP ([12]; post-inhalation best, n = 17): −8.3 ± 6.8 (−11.8 to −4.8) mmHg
Best change from baseline in PVRI at Week 12 ([12]; three patients receiving an ERA): −46.0 ± 35.1%
